This is an account of results in paper PMC8741576 (Molecular Diversity, 2022).

What is called IC50 is the concentration needed to halve the response being measured. Usually EC50 stands for the concentration needed to bring the measured effect to its halfway point.

In data set [1] the test system is HCT-116 colorectal carcinoma cells. The experiment in a line: Antiproliferative screening, MTS cell viability assay. It is filed as cell-based. The following applies: Homo sapiens, HCT-116, 72 h, read-out: IC50 HCT-116.
Data set [2] concerns human coronavirus 229E.
The test system of data set [3] is Capan-1 pancreatic adenocarcinoma cells. The data set is described as follows: Antiproliferative screening, MTS cell viability assay. It counts as cell-based. The following applies: Homo sapiens, CAPAN-1, 72 h, read-out: IC50 Capan-1. In general terms: Formazan colour is commonly taken as a measure of viable cells.
In data set [4] the test system is K-562 chronic myeloid leukemia cells. The experiment in a line: Antiproliferative screening, IncuCyte cell growth. It is filed as cell-based. The following applies: Homo sapiens, K562, 72 h, read-out: IC50 K-562.
For data set [5], the system named is DND-41 acute lymphoblastic leukemia cells. The experiment in a line: Antiproliferative screening, IncuCyte cell growth. It counts as cell-based. The following applies: Homo sapiens, DND41, 72 h, read-out: IC50 DND-41.
For data set [6], the system named is NCI-H460 lung carcinoma cells. The data set is described as follows: Antiproliferative screening, MTS cell viability assay. It counts as cell-based. The following applies: Homo sapiens, NCI-H460, 72 h, read-out: IC50 NCI-H460.
In data set [7] the test system is HEL 299 normal human lung fibroblasts. The experiment in a line: Antiproliferative screening on noncancerous cells. The following applies: Homo sapiens, HEL 299, read-out: IC50 HEL 299.
The test system of data set [8] is Z-138 non-Hodgkin lymphoma cells. The data set is described as follows: Antiproliferative screening, IncuCyte cell growth. The following applies: Homo sapiens, Z-138, 72 h, read-out: IC50 Z-138. It counts as cell-based.
The subject of data set [9] is HL-60 acute myeloid leukemia cells. The data set is described as follows: Antiproliferative screening, IncuCyte cell growth. It counts as cell-based. The following applies: Homo sapiens, HL-60, 72 h, read-out: IC50 HL-60.
The test system of data set [10] is LN-229 glioblastoma cells. The experiment in a line: Antiproliferative screening, MTS cell viability assay. It counts as cell-based. The following applies: Homo sapiens, LN-229, 72 h, read-out: IC50 LN-229.
Data set [11] is described as follows: in vitro. The following applies: human.
In data set [12] the test system is human solid tumor and leukemia cell lines. It counts as cell-based. The following applies: read-out: Antiproliferative IC50 across cancer cell lines.
Data set [13] relates to human coronavirus OC43. The experiment in a line: Antiviral assay, virus-induced cytopathic effect, MTS, HEL cells. It is filed as cell-based. The following applies: HEL cell culture.
Data set [14] concerns C. violaceum ATCC31532 QS-reporter strain. The experiment in a line: Anti-QS screening, violacein production. It counts as cell-based. The following applies: Chromobacterium violaceum, ATCC31532, read-out: Anti-QS IC50.
The nature of data set [15]: Cytotoxicity in MT-4 cell culture. It counts as cell-based. The following applies: human, MT-4 cells.
Data set [16] concerns HIV-1 NL4.3. The data set is described as follows: Antiretroviral assay in MT-4 cells, cytopathic effect. It counts as cell-based. Put shortly:
(§1)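 MT-4 cells (1 × 10^6 cells/mL) were pre-incubated with test compound for 30 min at 37 °C. HIV-1 NL4.3 or HIV-2 ROD was then added according to the CCID50 of the viral stock. Cytopathic effect was scored microscopically 5 days post-infection. […] SI was taken as the CC50/EC50 ratio.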
(In general: Damage to the host cells serves as the signal in cytopathic effect assays.)

Data set [17] relates to HIV-2 ROD. Described as above. It is filed as cell-based. The method, boiled down:
as §1

Data set [18] deals with MT-4 cells. The data set is described as follows: Cytotoxicity in MT-4 cell culture. It counts as cell-based. The following applies: read-out: Cytotoxicity (CC50); MT-4 cell culture.
A short description of data set [19]: in vitro. The following applies: human. This is another data set of the same source.

SMILES strings stand for the structures. Read-outs that look alike come from different tables or passages of the source. Some results are limits rather than exact numbers.

`O=C(NCCCCNc1ccnc2ccccc12)c1ccccc1NCc1ccccc1` [Compound 10, 2-(Benzylamino)-N-[4-(quinolin-4-ylamino)butyl]benzamide]: the half-maximal inhibitory concentration (IC50) in data set [1] was 7.4 ± 1.5 µM; in data set [3], 4.2 ± 3.4 µM; in data set [4], 5.9 ± 3.5 µM; in data set [5], 8 ± 3.2 µM; in data set [6] it was 2.2 ± 0.8 µM; in [7], 33.6 ± 15.6 µM. The IC50 is 4.6 ± 2 µM in [8], 14.9 ± 7.3 µM in data set [9] and 3 ± 2 µM in data set [10]. Further, the “SI, selectivity index (CC50 to EC50 ratio) 229E” value in data set [2] (HEL cell culture) was above 7. In addition, in [11], the CC50 amounted to 5.6 ± 3 µM.

As to `Nc1ccc(Br)cc1C(=O)NCCCCNc1ccnc2cc(Cl)ccc12` [Compound 13, 2-Amino-5-bromo-N-{4-[(7-chloroquinolin-4-yl)amino]butyl}benzamide], the IC50 was 2 to 10 µM in data set [12]; 7 ± 0.3 µM in data set [1]; 5.4 ± 1.8 µM in data set [3]; 7.7 ± 1.1 µM in data set [4]; 7.8 ± 4.1 µM in data set [5]; 5.3 ± 0.4 µM in data set [6]. Further, the 50% inhibitory concentration (IC50) in data set [7] was 7.8 ± 1.8 µM; in data set [14] it was 3.7 µM; in [8] it was 6 ± 2.6 µM; in [9] it was 10.3 ± 3.2 µM; in data set [10] it was 3.1 ± 0.8 µM. For the same compound, in data set [2] (HEL cell culture), the “SI, selectivity index (CC50 to EC50 ratio) 229E” value is 5.4. In addition, the “SI, selectivity index (CC50 to EC50 ratio) OC43” value in data set [13] came out at 5.0. The compound further registered a CC50 in [11] of 7.5 ± 1.3 µM.

In data set [15], `COc1cc(NC(C)CCCNC(=O)c2ccccc2N)c2ncccc2c1` (stereo not drawn) [Compound 14, 2-Amino-N-{4-[(6-methoxyquinolin-8-yl)amino]pentyl}benzamide] gave a CC50 at 5 days of 78.2 ± 9.3 µM. The IC50 in [1] was above 100 µM; in [3], above 100 µM; in data set [4], above 100 µM; in [5], above 100 µM; in [6], 76.7 ± 25 µM; in data set [7], above 100 µM. The IC50 in data set [8], in [9] and in data set [10] was above 100 µM in each case. Also, the “SI, selectivity index (CC50 to EC50 ratio) HIV-1 NL4.3” value in [16] (MT-4 cell culture) is 8.4.

With `CC(Cn1cnc2c(N)ncnc21)OCP(=O)(O)O` (stereo not drawn) [PMPA, 2-phosphonomethoxypropyl adenine], the EC50 in data set [17] (read-out: Antiviral activity (EC50) HIV-2 ROD, MT-4 cell culture, 5 days post-infection) stood at 0.6 µM; in data set [16] (read-out: Antiviral activity (EC50) HIV-1 NL4.3, MT-4 cell culture, 5 days post-infection), 1.6 µM. Moreover, in data set [18], the CC50 was above 100 µM.

In turn, `COc1cc(NC(C)CCCNC(=O)c2cc(Br)ccc2N)c2ncccc2c1` (stereo not drawn) [Compound 16, 2-Amino-5-bromo-N-{4-[(6-methoxyquinolin-8-yl)amino]pentyl}benzamide] had a CC50 at 5 days in data set [15] of 56.4 ± 1.6 µM. The IC50 in [1], in data set [3], in data set [4], in [5], in [6] and in data set [7] was above 100 µM in each case. The IC50 in [8], in [9] and in data set [10] was above 100 µM throughout. Moreover, the “SI, selectivity index (CC50 to EC50 ratio) HIV-1 NL4.3” value in [16] (MT-4 cell culture) is recorded as 4.0.

In the case of `CCN(CC)CCCC(C)Nc1ccnc2cc(Cl)ccc12` (stereo not drawn) [CQ, chloroquine, reference compound], the “SI, selectivity index (CC50 to EC50 ratio) HIV-2 ROD” value in data set [17] (MT-4 cell culture) is given as above 26.3. The compound further showed a CC50 at 5 days in [15] above 100 µM. Moreover, the half-maximal inhibitory concentration (IC50) was 65.5 ± 7.3 µM in data set [1]; 46.1 ± 1.3 µM in data set [3]; 50.6 ± 2.9 µM in data set [4]; 59.5 ± 3.5 µM in data set [5]; above 100 µM in data set [6]; 84.7 ± 15.3 µM in [7]. Further, the half-inhibitory concentration (IC50) in data set [8] is 47.4 ± 5.3 µM; in [9] it was above 100 µM; in data set [10], 8.9 ± 2.3 µM. Also, the “SI, selectivity index (CC50 to EC50 ratio) HIV-1 NL4.3” value in [16] (MT-4 cell culture) is recorded as above 3.2. In addition, the “SI, selectivity index (CC50 to EC50 ratio) 229E” value in data set [2] came out at 29.1. In data set [13], the “SI, selectivity index (CC50 to EC50 ratio) OC43” value amounted to 31.4. Moreover, in [19], the selectivity ratio is around 30. The same compound yielded a CC50 in data set [11] of 40.8 ± 2.2 µM.

On to `COc1cc(NC(C)CCCN)c2ncccc2c1` (stereo not drawn) [PQ, primaquine, reference compound], for which the “Anti-HIV / antiretroviral activity in words” value in data set [17] (MT-4 cells) and in [16] (MT-4 cells) was “no anti-HIV activity” each time. In [15], the CC50 at 5 days was determined as 17.9 ± 8 µM. The IC50 in data set [1] was 53.9 ± 4.2 µM; in [3], 45.6 ± 3.5 µM; in data set [4], 40.5 ± 6 µM; in [5] it was 50.2 ± 16.7 µM; in data set [6] it was above 100 µM; in data set [7] it was above 100 µM. Moreover, the IC50 in [8] was 11.4 ± 1.1 µM; in data set [9], 28.4 ± 1.6 µM; in data set [10] it was 45.4 ± 1.2 µM. Also, in data set [11], the CC50 is above 100 µM.

As to `Nc1ccccc1C(=O)NCCCCNc1ccnc2ccccc12` [Compound 11, 2-Amino-N-[4-(quinolin-4-ylamino)butyl]benzamide], the half-inhibitory concentration (IC50) in data set [1] came out at 45.4 ± 4.9 µM; in data set [3], 62.2 ± 9.7 µM; in [4], 18.7 ± 6.7 µM; in data set [5], 59.6 ± 1.7 µM; in [6], 87.4 ± 12.6 µM; in data set [7] it was 41.6 ± 1.2 µM. Moreover, the half-inhibitory concentration (IC50) in [8] was 31.2 ± 1.1 µM; in data set [9], 44.7 ± 11 µM; in data set [10], 39.7 ± 4.4 µM. Moreover, the “SI, selectivity index (CC50 to EC50 ratio) 229E” value in data set [2] (HEL cell culture) amounted to 6.0. Besides, in [11], the CC50 is 46.3 ± 1.2 µM.

`Cc1nc(CN)cc2c1[nH]c1ccccc12` [HA, (1-methyl-9H-pyrido[3,4-b]indol-3-yl)methanamine, reference compound] showed a CC50 at 5 days in data set [15] of 22.3 ± 4.9 µM. In addition, the IC50 in data set [1] was above 100 µM; in data set [3] it was 68.6 ± 3.4 µM; in data set [4] it was above 100 µM; in data set [5], above 100 µM; in data set [6] it was 85.1 ± 14.8 µM; in data set [7], above 100 µM. For the same compound, the values for the IC50 in data set [8], in data set [9] and in [10] were 57.4 ± 32.6 µM, above 100 µM and above 100 µM, respectively. The same compound registered a CC50 in data set [11] above 100 µM.

Turning to `CCC(CC)COC(=O)[C@H](C)N[P@](=O)(OC[C@H]1O[C@@](C#N)(c2ccc3c(N)ncnn23)[C@H](O)[C@@H]1O)Oc1ccccc1` [Remdesivir, remdesivir, reference compound], the “SI, selectivity index (CC50 to EC50 ratio) 229E” value in data set [2] (HEL cell culture) is above 160. Further, in [13], the “SI, selectivity index (CC50 to EC50 ratio) OC43” value is above 250. Moreover, the CC50 in data set [11] is above 10 µM.

Take `Nc1cc(Cl)ccc1C(=O)NCCCCNc1ccnc2cc(Cl)ccc12` [Compound 12, 2-Amino-4-chloro-N-{4-[(7-chloroquinolin-4-yl)amino]butyl}benzamide]: the IC50 in data set [12] was 2 to 10 µM; in data set [1], 8.9 ± 3 µM; in data set [3], 6.3 ± 2.8 µM; in data set [4], 8.4 ± 3.2 µM; in data set [5], 9.2 ± 2.2 µM; in data set [6], 7.3 ± 1.5 µM. For the same compound, the half-maximal inhibitory concentration (IC50) stood at 7.4 ± 1.2 µM in data set [7], 7.2 ± 2.6 µM in data set [8], 9.8 ± 3.5 µM in data set [9] and 2.8 ± 1.2 µM in data set [10]. Also, the “SI, selectivity index (CC50 to EC50 ratio) 229E” value in [2] (HEL cell culture) was determined as 4.6. Besides, in data set [13], the “SI, selectivity index (CC50 to EC50 ratio) OC43” value is above 10.4. The compound further registered a CC50 in data set [11] of 8.3 ± 0.78 µM.
